These results are taken from ChEMBL document CHEMBL1132178, “5-Amino-1-(chloromethyl)-1,2-dihydro-3H-benz[e]indoles: relationships between structure and cytotoxicity for analogues bearing different DNA minor groove binding subunits” (J Med Chem, 1999).

One assay concerns UV4. Description: The compound was tested for growth inhibition against UV4 tumor cell line(chinese hamster ovary). The assay is classed as functional, cell-based, Cricetulus griseus. A digest of the protocol:
(§1)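 Log-phase cultures seeded in 96-well plates (200 AA8, 300 UV4 or 50 EMT6 cells/well), drug added after 24 h. Aerobic 4 h exposure at 37 °C under 5% CO2, then washed and regrown 4 days. Cell density read by sulforhodamine B staining. IC50 is the concentration giving 50% growth inhibition versus same-plate controls; mean of 2–5 determinations ± SEM.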

The test system of another assay is CHO-AA8. Description: Tested for growth inhibition against AA8 tumor cell line(chinese hamster ovary). The assay is classed as functional, cell-based, Cricetulus griseus. Summed up:
as §1

The next assay has as its system EMT6. Nature of the assay: Tested for growth inhibition against EMT6 tumor cell line(murine mammary carcinoma). The assay is classed as functional, cell-based, Mus musculus. A digest of the protocol: as §1
The test system of another assay is SK-OV-3. Nature of the assay: Tested for growth inhibition against SKOV3 tumor cell line(human ovarian). Format: functional, cell-based. A digest of the protocol: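 Log-phase cultures of 600 SKOV3 cells/well in 96-well plates, drug added after 24 h. Aerobic 4 h exposure at 37 °C under 5% CO2, then washed and regrown 5 days. Growth read by sulforhodamine B staining. IC50 is the concentration giving 50% inhibition relative to same-plate controls; average of 2–5 determinations ± SEM.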

Turning to `COc1cc2cc(C(=O)N3CC(COS(C)(=O)=O)c4c3cc(N)c3ccccc43)[nH]c2c(OC)c1OC` (stereo unspecified), the IC50 is 0.46 nM with UV4 (Cricetulus griseus, UV4); 0.48 nM in the assay on CHO-AA8 (Cricetulus griseus, CHO-AA8); 0.4 nM with EMT6 (Mus musculus, EMT6); 1.2 nM in the assay on SK-OV-3 (Homo sapiens, SK-OV-3).
For the compound `CC(=O)Nc1cc(/C=C/C(=O)N2CC(CCl)c3c2cc(N)c2ccccc32)n(C)n1` (stereo unspecified), the IC50 with UV4 (Cricetulus griseus, UV4) amounted to 5.4 nM; with CHO-AA8 (Cricetulus griseus, CHO-AA8), 10.7 nM; in the assay with EMT6 (Mus musculus, EMT6) it was 4.9 nM; in the assay with SK-OV-3 (Homo sapiens, SK-OV-3) it was 13 nM.
Regarding `CC(=O)Nc1ccc2[nH]c(C(=O)N3CC(CCl)c4c3cc(N)c3ccccc43)cc2c1` (stereo unspecified), the IC50 in the assay on UV4 (Cricetulus griseus, UV4) was found to be 7.6 nM; with CHO-AA8 (Cricetulus griseus, CHO-AA8), 12.5 nM; in the assay with EMT6 (Mus musculus, EMT6), 5.2 nM; in the assay with SK-OV-3 (Homo sapiens, SK-OV-3) it was 17.3 nM.
Consider `CN(C)CCOc1ccc2[nH]c(C(=O)N3CC(CCl)c4c3cc(N)c3ccccc43)cc2c1` (stereo unspecified), for which the IC50 in the assay with UV4 (Cricetulus griseus, UV4) is 1.7 nM; in the assay with CHO-AA8 (Cricetulus griseus, CHO-AA8), 4.1 nM; in the assay on EMT6 (Mus musculus, EMT6), 1.3 nM; with SK-OV-3 (Homo sapiens, SK-OV-3), 7 nM.
In the case of `CN(C)CCOc1ccc(/C=C/C(=O)N2CC(CCl)c3c2cc(N)c2ccccc32)cc1` (stereo unspecified), the IC50 in the assay on UV4 (Cricetulus griseus, UV4) was found to be 0.56 nM; with CHO-AA8 (Cricetulus griseus, CHO-AA8), 1.5 nM; in the assay with EMT6 (Mus musculus, EMT6) it was 0.63 nM; in the assay with SK-OV-3 (Homo sapiens, SK-OV-3), 1.9 nM.
`COc1cc2cc(C(=O)N3CC(CCl)c4c3cc(N)c3ccccc43)[nH]c2c(OC)c1OC` (single isomer, unassigned; (+)): the IC50 in the assay with UV4 (uv4) is 0.14 nM; in the assay on CHO-AA8 (cho-aa8), 0.21 nM; with EMT6 (emt6) it was 0.13 nM; with SK-OV-3 (sk-ov-3) it was 0.54 nM.
As to `Nc1ccc2[nH]c(C(=O)N3CC(CCl)c4c3cc(N)c3ccccc43)cc2c1` (stereo unspecified), the IC50 came out at 1.1 nM in the assay on UV4 (Cricetulus griseus, UV4); 2.5 nM in the assay with CHO-AA8 (Cricetulus griseus, CHO-AA8); 0.83 nM in the assay with EMT6 (Mus musculus, EMT6); 3 nM in the assay on SK-OV-3 (Homo sapiens, SK-OV-3).
As for `COc1ccc2[nH]c(C(=O)N3CC(CCl)c4c3cc(N)c3ccccc43)cc2c1` (stereo unspecified), the IC50 in the assay on UV4 (Cricetulus griseus, UV4) turned out to be 0.84 nM; in the assay on CHO-AA8 (Cricetulus griseus, CHO-AA8), 1.3 nM; in the assay with EMT6 (Mus musculus, EMT6), 0.98 nM; with SK-OV-3 (Homo sapiens, SK-OV-3) it was 1.86 nM.
As to `COc1cccc(/C=C/C(=O)N2CC(CCl)c3c2cc(N)c2ccccc32)c1` (stereo unspecified), the IC50 in the assay with UV4 (Cricetulus griseus, UV4) came to 0.42 nM; in the assay on CHO-AA8 (Cricetulus griseus, CHO-AA8), 0.37 nM; in the assay with EMT6 (Mus musculus, EMT6), 0.63 nM; in the assay with SK-OV-3 (Homo sapiens, SK-OV-3) it was 0.68 nM.
Turning to `CCCC(=O)Nc1cc(/C=C/C(=O)N2CC(CCl)c3c2cc(N)c2ccccc32)n(C)c1` (stereo unspecified), the IC50 with UV4 (Cricetulus griseus, UV4) worked out at 16 nM; in the assay on CHO-AA8 (Cricetulus griseus, CHO-AA8), 31 nM; with EMT6 (Mus musculus, EMT6), 5.9 nM; in the assay on SK-OV-3 (Homo sapiens, SK-OV-3), 22 nM.
Regarding `COc1cc(OCCN(C)C)c2[nH]c(C(=O)N3CC(CCl)c4c3cc(N)c3ccccc43)cc2c1` (stereo unspecified), the IC50 was found to be 1.9 nM in the assay on UV4 (Cricetulus griseus, UV4); 3.7 nM with CHO-AA8 (Cricetulus griseus, CHO-AA8); 1.9 nM in the assay with EMT6 (Mus musculus, EMT6); 4.2 nM in the assay on SK-OV-3 (Homo sapiens, SK-OV-3).
For `Nc1cc2c(c3ccccc13)C(CCl)CN2C(=O)c1cc2cc(NC(=O)c3cc4ccccc4o3)ccc2[nH]1` (stereo unspecified), the IC50 worked out at 1.5 nM in the assay on UV4 (Cricetulus griseus, UV4); 2 nM in the assay on CHO-AA8 (Cricetulus griseus, CHO-AA8); 1.3 nM in the assay with EMT6 (Mus musculus, EMT6); 3.5 nM with SK-OV-3 (Homo sapiens, SK-OV-3).
Taken in the same sequence, the figures for `CC(=O)Nc1ccc(/C=C/C(=O)N2CC(CCl)c3c2cc(N)c2ccccc32)cc1` (stereo unspecified) were 1.4 nM, 2.6 nM, 1.2 nM and 2.7 nM.
On to `COc1ccc2[nH]c(/C=C/C(=O)N3CC(CCl)c4c3cc(N)c3ccccc43)cc2c1` (stereo unspecified), for which the IC50 in the assay with UV4 (Cricetulus griseus, UV4) is 0.22 nM; in the assay with CHO-AA8 (Cricetulus griseus, CHO-AA8), 0.28 nM; in the assay with EMT6 (Mus musculus, EMT6) it was 0.23 nM; in the assay on SK-OV-3 (Homo sapiens, SK-OV-3), 0.48 nM.
Consider `COc1cc2cc(C(=O)N3CC(CCl)c4c3cc(N)c3ccccc43)[nH]c2cc1OCCN(C)C` (stereo unspecified), for which the IC50 came out at 2.1 nM with UV4 (Cricetulus griseus, UV4); 3.6 nM in the assay on CHO-AA8 (Cricetulus griseus, CHO-AA8); 2 nM with EMT6 (Mus musculus, EMT6); 5.3 nM with SK-OV-3 (Homo sapiens, SK-OV-3).
Turning to `COc1ccc(/C=C/C(=O)N2CC(CCl)c3c2cc(N)c2ccccc32)cc1` (stereo unspecified), the IC50 in the assay with UV4 (Cricetulus griseus, UV4) was 0.058 nM; in the assay with CHO-AA8 (Cricetulus griseus, CHO-AA8), 0.09 nM; in the assay with EMT6 (Mus musculus, EMT6) it was 0.089 nM; with SK-OV-3 (Homo sapiens, SK-OV-3), 0.24 nM.
Turning to `CC(=O)Nc1cc(C(=O)Nc2cc(C(=O)N3CC(CCl)c4c3cc(N)c3ccccc43)nn2C)nn1C` (stereo unspecified), the IC50 with UV4 (Cricetulus griseus, UV4) came out at 253 nM; in the assay on CHO-AA8 (Cricetulus griseus, CHO-AA8), 374 nM; in the assay with EMT6 (Mus musculus, EMT6), 212 nM; in the assay on SK-OV-3 (Homo sapiens, SK-OV-3) it was 49 nM.
In the case of `CC(=O)Nc1cccc(/C=C/C(=O)N2CC(CCl)c3c2cc(N)c2ccccc32)c1` (stereo unspecified), the IC50 stood at 1.5 nM in the assay with UV4 (Cricetulus griseus, UV4); 2.7 nM in the assay with CHO-AA8 (Cricetulus griseus, CHO-AA8); 0.86 nM with EMT6 (Mus musculus, EMT6); 1.5 nM in the assay on SK-OV-3 (Homo sapiens, SK-OV-3).
Consider `COc1cc2cc(C(=O)N3CC(CCl)c4c3cc(N)c3ccccc43)[nH]c2c(OC)c1OC` (single isomer, unassigned; (-)), for which the IC50 with UV4 (uv4) was 2.7 nM; with CHO-AA8 (cho-aa8) it was 14 nM; in the assay with EMT6 (emt6), 7 nM; in the assay with SK-OV-3 (sk-ov-3) it was 7.9 nM.
